Laboratory results taken from ChEMBL document CHEMBL1148376, “Synthesis, monoamine transporter binding properties, and behavioral pharmacology of a series of 3beta-(substituted phenyl)-2beta-(3'-substituted isoxazol-5-yl)tropanes” (J Med Chem, 2004).
pIC50, pKi: −log10 of the molar value. Several values for one entry are separate records, joined by “and”; a condition that tells them apart may be missing. Identical values can stand only once. Activity calls are given as the source filed them. The calls are words filed in the database; no cut-off is given here.

Tests used:
[1] = biological target: T1, Norepinephrine transporter (Rattus norvegicus, UniProt Q9WTR4); experiment: Inhibition of norepinephrine transporter (NET) determined using [3H]nisoxetine radioligand.
In short: (§1)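 Competition binding at the NET with 0.5 nM [3H]nisoxetine (final concentration). Other procedures follow earlier published methods.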

Mus musculus [2] = experiment: Percent change locomotor activity in mice at 1 mg/kg i.p. in 3 h.; format: functional; conditions: route intraperitoneal
In short: (§2)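 Mice habituated 1/2 h to photocell activity chambers, then injected ip with compound homogenized in 0.5% methyl cellulose (10 mL/kg); vehicle controls; N = 5 or 6 per dose. Photobeam interruptions recorded in 10-min bins for 4 h, grouped into 1-h bins; one-way ANOVA with Newman-Keuls post hoc test (p < 0.05).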

Mus musculus [3] = experiment: Percent change from vehicle in locomotor activity in mice at 30 mg/kg (ip) in 4 h; format: functional
[4] = biological target: T2, Sodium-dependent serotonin transporter (Rattus norvegicus, UniProt P31652); experiment: Inhibitory concentration required to inhibit serotonin transporter 5-HTT was determined by using [3H]paroxetine radioligand
In short: (§3)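 Competition binding at the 5-HTT with 0.2 nM [3H]paroxetine (final concentration). Other procedures follow earlier published methods.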

[5] = biological target: T1, Norepinephrine transporter; experiment: Binding affinity towards norepinephrine transporter was determined using [3H]nisoxetine radioligand.; in short: as §1
Rattus norvegicus [6] = experiment: Drug discrimination effect of compound in rats, expressed as percent of rats choosing the cocaine lever at dose 3 mg/kg (ip); format: functional
Mus musculus [7] = experiment: Percent change in locomotor activity in mice at 1 mg/kg i.p. in 4 h.; format: functional; conditions: route intraperitoneal; in short: as §2
Mus musculus [8] = experiment: Percent change in locomotor activity in mice at 3 mg/kg i.p. in 3 h.; format: functional; conditions: route intraperitoneal; in short: as §2
Mus musculus [9] = experiment: Percent change in locomotor activity in mice at 3 mg/kg i.p. in 2 h.; format: functional; conditions: route intraperitoneal; in short: as §2
Mus musculus [10] = experiment: Percent change from vehicle in locomotor activity in mice at 30 mg/kg (ip) in 2 h; format: functional
Mus musculus [11] = experiment: Percent change from vehicle in locomotor activity in mice at 10 mg/kg (ip) in 4 h; format: functional
Mus musculus [12] = experiment: Percent change from vehicle in locomotor activity in mice at 0.3 mg/kg (ip) in 2 h; format: functional
[13] = biological target: Sodium-dependent dopamine transporter (Rattus norvegicus, UniProt P23977); experiment: Inhibitory concentration required to inhibit dopamine transporter DAT was determined by using [3H]WIN-35428 radioligand
In short: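 Competition binding at the DAT with 0.5 nM [3H]WIN35,428 (final concentration). Other procedures follow earlier published methods.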

Mus musculus [14] = organism: Mus musculus; experiment: Effective dose was evaluated for locomotor activity in mice in the peak hour; No stimulation; format: functional, organism-based
Mus musculus [15] = experiment: Percent change from vehicle in locomotor activity in mice at 0.3 mg/kg (ip) in 4 h; format: functional
Mus musculus [16] = experiment: Percent change from vehicle in locomotor activity in mice at 10 mg/kg (ip) in 3 h; format: functional
Mus musculus [17] = experiment: Percent change in locomotor activity in mice at 3 mg/kg i.p. in 4 h.; format: functional; conditions: route intraperitoneal; in short: as §2
Mus musculus [18] = experiment: Percent change from vehicle in locomotor activity in mice at 10 mg/kg (ip) in 2 h; format: functional
Mus musculus [19] = experiment: Percent change in locomotor activity in mice at 1 mg/kg i.p. in 1 h.; format: functional; conditions: route intraperitoneal
Rattus norvegicus [20] = experiment: Drug discrimination effect of compound in rats, expressed as percent of rats choosing the cocaine lever at dose 1 mg/kg (ip); format: functional
Mus musculus [21] = experiment: Percent change from vehicle in locomotor activity in mice at 0.3 mg/kg (ip) in 3 h; format: functional
Mus musculus [22] = experiment: Percent change from vehicle in locomotor activity in mice at 10 mg/kg (ip) in 1 h; format: functional
Rattus norvegicus [23] = experiment: Drug discrimination effect of compound in rats, expressed as percent of rats choosing the cocaine lever at dose 10 mg/kg (ip); format: functional
Rattus norvegicus [24] = experiment: Drug discrimination effect of compound in rats, expressed as percent of rats choosing the cocaine lever at dose 30 mg/kg (ip); format: functional
Mus musculus [25] = experiment: Percent change in locomotor activity in mice at 3 mg/kg i.p. in 1 h.; format: functional; conditions: route intraperitoneal; in short: as §2
Mus musculus [26] = experiment: Percent change from vehicle in locomotor activity in mice at 0.3 mg/kg (ip) in 1 h; format: functional
Mus musculus [27] = experiment: Percent change from vehicle in locomotor activity in mice at 30 mg/kg (ip) in 1 h; format: functional
Mus musculus [28] = experiment: Percent change from vehicle in locomotor activity in mice at 30 mg/kg (ip) in 3 h; format: functional
Rattus norvegicus [29] = experiment: Effective dose for drug discrimination effect in rat (ip); format: functional
In short: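 Cocaine-trained rat drug discrimination, FR10, 10-min sessions. Compound in 0.5% methyl cellulose given ip 15 min before session, usually to 7-8 rats per dose. Doses were raised from ≤20% to ≥80% cocaine-lever choice, capped at 30 mg/kg, >50% loss of pressing, or side effects.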

Mus musculus [30] = organism: Mus musculus; experiment: Hour 1 ratio to cocaine was determined for locomotor activity in mice; format: functional
Rattus norvegicus [31] = experiment: Drug discrimination effect of compound in rats, expressed as percent of rats choosing the cocaine lever at dose 17 mg/kg (ip); format: functional
Mus musculus [32] = organism: Mus musculus; experiment: Effective dose for locomotor activity in mice in the peak hour.; format: functional
Rattus norvegicus [33] = experiment: Drug discrimination effect of compound in rats, expressed as percent of rats choosing the cocaine lever at dose 5.6 mg/kg (ip); format: functional
Rattus norvegicus [34] = experiment: Drug discrimination effect of compound in rats, expressed as percent of rats choosing the cocaine lever at dose 1.7 mg/kg (ip); format: functional
[35] = biological target: T2, Sodium-dependent serotonin transporter; experiment: Binding affinity towards serotonin transporter 5-HTT was determined using [3H]paroxetine radioligand.; in short: as §3
Mus musculus [36] = experiment: Percent change from vehicle in locomotor activity in mice at 0.1 mg/kg (ip) in 2 h; format: functional
Rattus norvegicus [37] = experiment: Drug discrimination effect of compound in rats, expressed as percent of rats choosing the cocaine lever at dose 0.3 mg/kg (ip); format: functional
Mus musculus [38] = experiment: Percent change from vehicle in locomotor activity in mice at 0.1 mg/kg (ip) in 3 h; format: functional
Rattus norvegicus [39] = experiment: Drug discrimination effect of compound in rats, expressed as percent of rats choosing the cocaine lever at dose 0.56 mg/kg (ip); format: functional
Mus musculus [40] = experiment: Percent change from vehicle in locomotor activity in mice at 0.1 mg/kg (ip) in 1 h; format: functional
Mus musculus [41] = experiment: Percent change from vehicle in locomotor activity in mice at 0.1 mg/kg (ip) in 4 h; format: functional
Mus musculus [42] = experiment: Percent change in locomotor activity in mice at 1 mg/kg i.p. in 2 h.; format: functional; conditions: route intraperitoneal; in short: as §2
Rattus norvegicus [43] = experiment: Drug discrimination effect of compound in rats, expressed as percent of rats choosing the cocaine lever at dose 0.17 mg/kg (ip); format: functional
Rattus norvegicus [44] = experiment: Drug discrimination effect of compound in rats, expressed as percent of rats choosing the cocaine lever at dose 0.1 mg/kg (ip); format: functional

T2 sequence (P31652 whole entry): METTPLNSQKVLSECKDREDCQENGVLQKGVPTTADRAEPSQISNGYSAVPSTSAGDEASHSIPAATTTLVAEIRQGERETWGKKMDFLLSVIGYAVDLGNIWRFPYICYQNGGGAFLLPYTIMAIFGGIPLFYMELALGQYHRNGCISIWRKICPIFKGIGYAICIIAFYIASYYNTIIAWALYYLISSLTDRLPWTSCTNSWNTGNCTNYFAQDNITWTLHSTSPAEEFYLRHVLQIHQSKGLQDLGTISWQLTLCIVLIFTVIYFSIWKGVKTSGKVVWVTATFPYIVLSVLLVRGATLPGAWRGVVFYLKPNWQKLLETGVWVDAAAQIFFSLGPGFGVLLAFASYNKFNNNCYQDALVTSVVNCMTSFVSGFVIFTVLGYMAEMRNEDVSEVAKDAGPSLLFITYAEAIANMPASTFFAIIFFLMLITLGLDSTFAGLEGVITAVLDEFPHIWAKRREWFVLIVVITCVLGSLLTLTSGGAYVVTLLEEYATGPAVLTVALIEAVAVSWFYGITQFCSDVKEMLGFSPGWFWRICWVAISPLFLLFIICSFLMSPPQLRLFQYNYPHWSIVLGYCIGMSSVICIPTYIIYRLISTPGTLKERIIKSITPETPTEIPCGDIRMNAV
T1 sequence (Q9WTR4 whole entry): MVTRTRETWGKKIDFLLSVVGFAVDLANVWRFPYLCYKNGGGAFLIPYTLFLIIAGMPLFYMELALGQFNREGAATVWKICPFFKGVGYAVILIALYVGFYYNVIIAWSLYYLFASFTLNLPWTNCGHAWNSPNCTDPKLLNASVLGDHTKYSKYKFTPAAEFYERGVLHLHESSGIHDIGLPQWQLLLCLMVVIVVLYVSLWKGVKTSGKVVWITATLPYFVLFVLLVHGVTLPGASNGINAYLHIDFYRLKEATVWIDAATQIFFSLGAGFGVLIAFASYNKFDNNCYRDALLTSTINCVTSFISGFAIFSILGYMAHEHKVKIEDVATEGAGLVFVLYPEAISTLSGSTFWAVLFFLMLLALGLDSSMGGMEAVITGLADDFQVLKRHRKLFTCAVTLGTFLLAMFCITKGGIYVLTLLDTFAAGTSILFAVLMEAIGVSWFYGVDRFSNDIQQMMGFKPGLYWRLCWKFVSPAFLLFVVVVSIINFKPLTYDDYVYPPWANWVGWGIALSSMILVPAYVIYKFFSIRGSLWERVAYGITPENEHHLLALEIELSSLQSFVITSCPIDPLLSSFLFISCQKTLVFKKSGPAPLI
Sodium-dependent dopamine transporter, sequence (P23977 whole entry): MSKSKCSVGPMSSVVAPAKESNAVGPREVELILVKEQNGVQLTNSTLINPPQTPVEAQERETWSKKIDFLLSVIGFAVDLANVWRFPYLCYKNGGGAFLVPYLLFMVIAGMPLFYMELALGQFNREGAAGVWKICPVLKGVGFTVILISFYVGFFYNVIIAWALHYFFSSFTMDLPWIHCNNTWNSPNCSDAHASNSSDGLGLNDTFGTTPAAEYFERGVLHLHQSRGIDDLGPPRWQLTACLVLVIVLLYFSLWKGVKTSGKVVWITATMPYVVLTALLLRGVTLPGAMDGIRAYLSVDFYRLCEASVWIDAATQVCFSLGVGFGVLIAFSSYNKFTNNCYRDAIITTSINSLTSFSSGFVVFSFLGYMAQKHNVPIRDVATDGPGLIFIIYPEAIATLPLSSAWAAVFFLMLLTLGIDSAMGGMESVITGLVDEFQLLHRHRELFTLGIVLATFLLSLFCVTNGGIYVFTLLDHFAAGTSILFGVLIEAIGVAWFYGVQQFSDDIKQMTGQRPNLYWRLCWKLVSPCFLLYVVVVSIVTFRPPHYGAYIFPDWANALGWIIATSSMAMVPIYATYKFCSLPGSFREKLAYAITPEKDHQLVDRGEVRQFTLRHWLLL

| Compound | pIC50 [1] | Change (Mus musculus [2]) | Change (Mus musculus [3]) | pIC50 [4] | pKi [5] | Change (Mus musculus [8]) | Change (Mus musculus [9]) | Change (Mus musculus [10]) | Change (Mus musculus [11]) | Change (Mus musculus [12]) | pIC50 [13] | Change (Mus musculus [15]) | Change (Mus musculus [16]) | Change (Mus musculus [17]) | Change (Mus musculus [18]) | Change (Mus musculus [19]) | Change (Mus musculus [21]) | ED50 (Rattus norvegicus [29]) | Ratio (Mus musculus [30]) | ED50 (Mus musculus [32]) | further results |
| --- | --- | --- | --- | --- | --- | --- | --- | --- | --- | --- | --- | --- | --- | --- | --- | --- | --- | --- | --- | --- | --- |
| Cc1ccc(C2CC3CCC(C2c2cc(-c4ccc(Cl)cc4)no2)N3C)cc1 (stereo not given) | 5.16 | 33% | 52% | < 4.00 | 5.40 | 7% | 39% | 38% | -20% | -20% | 8.06 | 45% | -45% | -1% | -3% | 5% | -58% |  |  |  | Drug discrimination effect (Rattus norvegicus [6]): 13%; Change (Mus musculus [7]; 1 mg/kg): 24% and 27%; ED50 (Mus musculus [14]): inactive; Drug discrimination effect (Rattus norvegicus [20]): 0%; Change (Mus musculus [22]): -1%; Drug discrimination effect (Rattus norvegicus [23]): 0%; Drug discrimination effect (Rattus norvegicus [24]): 0%; Change (Mus musculus [25]): 30%; Change (Mus musculus [26]): -35%; Change (Mus musculus [27]): -26%; Change (Mus musculus [28]): 79% |
| Cc1ccc(C2CC3CCC(C2c2cc(-c4ccc(F)cc4)no2)N3C)cc1 (stereo not given) | 6.04 |  | 179% | < 4.00 | 6.26 | 148% | 80% | 383% | 148% |  | 8.19 |  | 84% | 140% | 268% |  |  | 7.27 mg/kg | 0.4 | 6.3 mg/kg | Drug discrimination effect (Rattus norvegicus [31]): 88%; Drug discrimination effect (Rattus norvegicus [33]): 25%; Drug discrimination effect (Rattus norvegicus [34]): 0%; Change (Mus musculus [22]): 117%; Drug discrimination effect (Rattus norvegicus [23]): 25%; Change (Mus musculus [25]): 105%; Change (Mus musculus [27]): 192%; Change (Mus musculus [28]): 387% |
| COc1ccc(-c2cc(C3C(c4ccc(C)cc4)CC4CCC3N4C)on2)cc1 (stereo not given) | 6.12 |  | 483% | 5.39 | 6.34 | 27% | 32% | 235% | 34% |  | 8.41 |  | 65% | 30% | 115% |  |  | 11 mg/kg | 0.6 | 12.8 mg/kg | pKi [35]: 6.44; Drug discrimination effect (Rattus norvegicus [31]): 43%; Drug discrimination effect (Rattus norvegicus [33]): 0%; Change (Mus musculus [22]): 187%; Drug discrimination effect (Rattus norvegicus [24]): 83%; Change (Mus musculus [25]): 73%; Change (Mus musculus [27]): 290%; Change (Mus musculus [28]): 430% |
| CCc1cc(C2C(c3ccc(Cl)cc3)CC3CCC2N3C)on1 (stereo not given) | 6.92 | 1708% |  | 5.51 | 7.14 |  |  |  |  | 505% | 9.30 | 208% |  |  |  | 954% | 224% | 0.48 mg/kg | 2.1 | 0.4 mg/kg | pKi [35]: 6.55; Change (Mus musculus [7]): 778%; Change (Mus musculus [36]): 224%; Drug discrimination effect (Rattus norvegicus [37]): 0%; Change (Mus musculus [38]): 184%; Drug discrimination effect (Rattus norvegicus [39]): 75%; Change (Mus musculus [40]): 82%; Change (Mus musculus [41]): 103%; Drug discrimination effect (Rattus norvegicus [20]): 71%; Change (Mus musculus [42]): 1900%; Change (Mus musculus [26]): 284% |
| Cc1cc(C2C(c3ccc(Cl)cc3)CC3CCC2N3C)on1 (stereo not given) | 6.74 | 926% |  | 6.24 | 6.96 |  |  |  |  | 526% | 9.23 | 392% |  |  |  | 543% | 735% | 0.21 mg/kg | 1.2 | 0.2 mg/kg | pKi [35]: 7.28; Drug discrimination effect (Rattus norvegicus [43]): 25%; Change (Mus musculus [7]): 981%; Change (Mus musculus [36]): 92%; Drug discrimination effect (Rattus norvegicus [44]): 0%; Drug discrimination effect (Rattus norvegicus [37]): 88%; Change (Mus musculus [38]): 38%; Change (Mus musculus [40]): 48%; Change (Mus musculus [41]): -23%; Change (Mus musculus [42]): 434%; Change (Mus musculus [26]): 354% |
